In PMC4788712 (Acta Pharmaceutica Sinica. B, 2015):
Where “and” joins values, the source holds several entries; their conditions need not be identical. Identical values can stand only once. Like-named read-outs stand apart in the source and are kept apart here.

Tests used:
[1] = assay type: in vivo, human; conditions: for AUC0-t / AUC0-∞ / MRT0-t / MRT0-∞ / t1/2: in hPBMCs, single oral dose 600 mg AZT, mean±SD, n=12; for MRT inf / MRT last / half-life: male, human, peripheral blood mononuclear cells (hPBMCs), po, 600 mg
[2] = Plasma pharmacokinetics after a single oral dose of AZT; assay type: in vivo, human; conditions: for Plasma concentration of the phosphorylated metabolites: after single oral dose 600 mg AZT
In short: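 Open-label study in 12 healthy Chinese men (20–28 y) after an overnight fast of at least 12 h. Each took a single 600 mg oral dose of test compound with 240 mL water, with standardized meals at 4 and 10 h. Heparinized blood (20 mL) was drawn by antecubital catheter predose and at 0.5–10 h. Plasma was stored at –20 °C and assayed by validated LC–MS/MS (C18; 0.2% formic acid/methanol), LLOQ 0.1125 pg/μL.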

[3] = liver or heart mitochondria; cited from earlier work
[4] = Safety and tolerability in healthy subjects; assay type: in vivo, human
In short: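 Open-label, single-dose study in 12 screened healthy Chinese men, negative for hepatitis and HIV. After an overnight fast of at least 12 h, each took 600 mg orally with 240 mL water, with standardized meals at 4 and 10 h. Safety was assessed in all completers under prolonged bed rest, extended stay in the clinical unit, and enhanced clinical monitoring and nursing.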

[5] = single oral dose 600 mg AZT, 12 subjects

| AUC0-t [1] | AUC0-∞ [1] | Plasma concentration of the phosphorylated metabolites [2] | MRT inf [1] | MRT last [1] | half-life [1] | Structure (SMILES) | MRT0-t [1] | MRT0-∞ [1] | t1/2 [1] | other results |
| --- | --- | --- | --- | --- | --- | --- | --- | --- | --- | --- |
| 0.345±0.055 ng⋅h/10^6 cell | 0.615±0.161 ng⋅h/10^6 cell | not present in measurable levels | – | – | – | Cc1cn([C@H]2C[C@H](N=[N+]=[N-])[C@@H](COP(=O)(O)OP(=O)(O)O)O2)c(=O)[nH]c1=O [AZT-DP, AZT diphosphate] | 0.792 ± 12.028 h | 14.270 ± 6.350 h | 8.285 ± 2.840 h | – |
| 0.223±0.043 ng⋅h/10^6 cell | 0.279±0.069 ng⋅h/10^6 cell | not present in measurable levels | 6.33 ± 1.14 h | 3.87 ± 0.235 h | 4.24 ± 0.977 h | Cc1cn([C@H]2C[C@H](N=[N+]=[N-])[C@@H](CO[P@](=O)(O)O[P@](=O)(O)OP(=O)(O)O)O2)c(=O)[nH]c1=O [AZT-TP, 5′-AZT triphosphate] | – | – | – | Detection of AZT-TP during incubation in mitochondria [3]: No AZT-TP was detected |
| 0.371±0.193 ng⋅h/10^6 cell | 0.396±0.189 ng⋅h/10^6 cell | – | 14.9 ± 32.4 h | 4.94 ± 19.3 h | 2.49 ± 0.638 h | Cc1cn([C@H]2C[C@H](N=[N+]=[N-])[C@@H](CO)O2)c(=O)[nH]c1=O [AZT, 3'-azido-3'-deoxythymidine] | – | – | – | Hypersensitivity to AZT ([4]; 12 subjects): None of the 12 subjects had hypersensitivity; Tolerability ([4]; single oral dose 600 mg AZT, 12 healthy Chinese male subjects): well tolerated; Reported ADR: headache [4, 5]: one report; Reported ADR: nausea [4, 5]: one report; AUC0-t ([2]; male, human, po, 600 mg): 7.05 ± 1.28 µg·h/mL; AUC(0-inf) ([2]; male, human, po, 600 mg): 7.17 ± 1.27 µg·h/mL; Cmax ([2]; male, human, po, 600 mg): 3.51 ± 0.363 µg/mL; MRT inf ([2]; male, human, po, 600 mg): 2.4 ± 0.216 h; MRT last ([2]; male, human, po, 600 mg): 2.2 ± 0.253 h; Vd/F ([2]; male, human, po, 600 mg): 264 ± 162 L; half-life ([2]; male, human, po, 600 mg): 2.02 ± 0.946 h; CL/F ([2]; single oral dose 600 mg AZT, mean±SD, n=12): 86.092 ± 14.962 L/h |

| Structure (SMILES) | AUC0-t [1] | AUC0-∞ [1] | Plasma concentration of the phosphorylated metabolites [2] | MRT inf [1] | MRT last [1] | half-life [1] | MRT0-t [1] | MRT0-∞ [1] | t1/2 [1] | other results |
| --- | --- | --- | --- | --- | --- | --- | --- | --- | --- | --- |
| Cc1cn([C@H]2C[C@H](N=[N+]=[N-])[C@@H](COP(=O)(O)O)O2)c(=O)[nH]c1=O [AZT-MP, AZT monophosphate] | 2.548 ng⋅h/10^6 cell and 2.548±0.656 ng⋅h/10^6 cell | 6.343±2.964 ng⋅h/10^6 cell | not present in measurable levels | – | – | – | 4.190 ± 0.347 h | 18.715 ± 12.856 h | 13.428 ± 9.611 h | – |
